Data from ChEMBL document CHEMBL1130259, “Nonsymmetrically substituted cyclic urea HIV protease inhibitors” (J Med Chem, 1997).
pKi: −log10 of the molar value.

Legend:
[1] = molecular target: Human immunodeficiency virus type 1 protease (Human immunodeficiency virus 1, UniProt Q72874); test: Affinity against HIV protease
[2] = Partition coefficient (logP) (HPLC); type: physicochemical; conditions: octanol/water
[3] = Oral bioavailability in dog (dose 10 mg/kg); type: ADME, organism-based, Canis lupus familiaris; conditions: in vivo
How it was run: (§1)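 Female Beagle dogs received either 10.0 mg/kg orally (three dogs; 10.0 mg/mL, 1.0 mL/kg) or 5.0 mg/kg intravenously (same formulation, 0.5 mL/kg). Vehicle was PEG400/water/EtOH (60/30/10). Plasma concentrations were assayed by a method validated over 0.10–50.0 μg/mL.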

[4] = Half life (10 mg/kg, orally) […] in dog plasma; type: ADME, organism-based, Canis lupus familiaris
How it was run: (§2)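 Three female Beagle dogs were dosed orally at 10.0 mg/kg. The compound was given at 10.0 mg/mL in PEG400/water/EtOH (60/30/10) at 1.0 mL/kg. Plasma drug was quantified by a method validated in dog plasma over 0.10–50.0 μg/mL.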

[5] = Apparent volume of distribution of compound (5 mg/kg, intravenously) in dogs; conditions: dog, in vivo, iv, read-out: Vss
[6] = Maximum concentration (10 mg/kg, orally) in plasma of dogs; type: ADME, organism-based, Canis lupus familiaris; parameters: dose 10 mg/kg, route oral; conditions: dog, po; how it was run: as §2
[7] = Half life (5 mg/kg, intravenously) determined by administering intravenously in dogs; conditions: dog, in vivo, iv
[8] = Clearance (5 mg/kg, intravenously) in dog plasma; conditions: iv
[9] = molecular target: Human immunodeficiency virus type 1 protease (Human immunodeficiency virus 1) (UniProt Q72874)
[10] = Half life (5 mg/kg, intravenously) determined by administering intravenously in dogs; type: ADME, organism-based, Canis lupus familiaris; conditions: dog, in vivo, iv
How it was run: (§3)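 Female Beagle dogs given a 5.0 mg/kg intravenous dose. Formulation was 10.0 mg/mL in PEG400/water/EtOH (60/30/10), dosed at 0.5 mL/kg. Compound levels were measured in plasma by a method validated over 0.10–50.0 μg/mL.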

[11] = Clearance of compound (5 mg/kg, intravenously), in dog plasma; type: ADME, organism-based, Canis lupus familiaris; conditions: iv; how it was run: as §3
[12] = Maximum concentration (10 mg/kg, perorally) in plasma of dogs; type: ADME, organism-based, Canis lupus familiaris; parameters: dose 10 mg/kg, route oral; conditions: dog, po; how it was run: as §2
[13] = Half life (10 mg/kg, perorally) […] in dogs; type: ADME, organism-based, Canis lupus familiaris; conditions: dog, in vivo; how it was run: as §2
[14] = Apparent volume of distribution of compound (5 mg/kg, intravenously) in dogs; type: ADME, organism-based, Canis lupus familiaris; conditions: dog, in vivo, iv, read-out: Vss; how it was run: as §3
Canis lupus familiaris = species on record: Canis lupus familiaris; test: Clearance of compound in dog plasma
[15] = Apparent volume of distribution of compound in dog plasma; type: ADME, organism-based, Canis lupus familiaris; conditions: read-out: Vss; how it was run: as §3
[16] = Maximum concentration in dog plasma; type: ADME, organism-based, Canis lupus familiaris; how it was run: as §1
[17] = Half life determined by administering intravenously in dog; type: ADME, organism-based, Canis lupus familiaris; conditions: in vivo, iv; how it was run: as §3
[18] = Maximum concentration (5 mg/kg, intravenously) in plasma of dogs; type: ADME, organism-based, Canis lupus familiaris; parameters: dose 5 mg/kg, route intravenous; conditions: dog, iv; how it was run: as §3
[19] = Half life determined by administering intravenously in dog plasma; type: ADME, organism-based, Canis lupus familiaris; conditions: iv; how it was run: as §3
[20] = Clearance of compound in dog plasma; type: ADME, organism-based, Canis lupus familiaris; how it was run: as §3

Nc1cccc(CN2C(=O)N(Cc3cccc(N)c3)[C@H](Cc3ccccc3)[C@H](O)[C@@H](O)[C@H]2Cc2ccccc2)c1 [MOZENAVIR]
pKi [1]: 9.51 | logP [2]: 3.17 | bioavailability [3]: 79.2% | half-life [4]: 2.5 h | Vd [5]: 1.3 L/kg | Cmax [6]: 6000 ng/mL | half-life [7]: 3.6 h | clearance [8]: 3.33 mL/min/kg

COc1cccc(CN2C(=O)N(Cc3cccc(C(=O)Nc4ccccn4)c3)[C@H](Cc3ccccc3)[C@H](O)[C@@H](O)[C@H]2Cc2ccccc2)c1
pKi [1]: 10.33 | logP [2]: 5.06 | IC90 [9]: 30 nM

COc1cc(CN2C(=O)N(Cc3cccc(C(=O)Nc4ccc(C)cn4)c3)[C@H](Cc3ccccc3)[C@H](O)[C@@H](O)[C@H]2Cc2ccccc2)cc(OC)c1
pKi [1]: 8.72 | logP [2]: 5.59 | IC90 [9]: 282 nM

COc1cc(CN2C(=O)N(Cc3cccc(C(=O)Nc4cnccn4)c3)[C@H](Cc3ccccc3)[C@H](O)[C@@H](O)[C@H]2Cc2ccccc2)cc(OC)c1
pKi [1]: 8.60 | logP [2]: 4.84 | IC90 [9]: 743 nM

COc1cc(CN2C(=O)N(Cc3cccc(C(=O)Nc4cccc(C)n4)c3)[C@H](Cc3ccccc3)[C@H](O)[C@@H](O)[C@H]2Cc2ccccc2)cc(OC)c1
pKi [1]: 9.15 | logP [2]: 5.69 | IC90 [9]: 282 nM

COc1cccc(CN2C(=O)N(Cc3cccc(C(=O)Nc4cccc(C)n4)c3)[C@H](Cc3ccccc3)[C@H](O)[C@@H](O)[C@H]2Cc2ccccc2)c1
pKi [1]: 10.28 | logP [2]: 5.54 | IC90 [9]: 42.7 nM

CC(C)(C)NC(=O)[C@@H]1C[C@@H]2CCCC[C@@H]2CN1C[C@@H](O)[C@H](Cc1ccccc1)NC(=O)[C@H](CC(N)=O)NC(=O)c1ccc2ccccc2n1
IC90 [9]: 10.4 nM

CC(C)(C)NC(=O)c1cccc(CN2C(=O)N(Cc3cccc(N)c3)[C@H](Cc3ccccc3)[C@H](O)[C@@H](O)[C@H]2Cc2ccccc2)c1
pKi [1]: 9.39 | logP [2]: 5.28 | IC90 [9]: 114 nM

COc1cccc(CN2C(=O)N(Cc3cccc(C(=O)Nc4ccc(C)cn4)c3)[C@H](Cc3ccccc3)[C@H](O)[C@@H](O)[C@H]2Cc2ccccc2)c1
pKi [1]: 10.16 | logP [2]: 5.51 | IC90 [9]: 41.6 nM

CC(C)c1nc(CN(C)C(=O)N[C@H](C(=O)N[C@@H](Cc2ccccc2)C[C@H](O)[C@H](Cc2ccccc2)NC(=O)OCc2cncs2)C(C)C)cs1
IC90 [9]: 76 nM

Nc1cccc(CN2C(=O)N(Cc3cccc(C(=O)Nc4ncc[nH]4)c3)[C@H](Cc3ccccc3)[C@H](O)[C@@H](O)[C@H]2Cc2ccccc2)c1
pKi [1]: 10.92 | logP [2]: 3.39 | half-life [10]: 5.6 h | bioavailability [3]: 68% | clearance [11]: 8.33 mL/min/kg | Cmax [12]: 900 ng/mL | IC90 [9]: 26.2 nM | half-life [13]: 10.3 h | Vd [14]: 4 L/kg

Cc1ccc(NC(=O)c2cccc(CN3C(=O)N(Cc4cccc(C(=O)Nc5ccc(C)cn5)c4)[C@H](Cc4ccccc4)[C@H](O)[C@@H](O)[C@H]3Cc3ccccc3)c2)nc1
clearance (Canis lupus familiaris): 66.7 mL/min/kg | Vd [15]: 4.5 L/kg | IC90 [9]: 3.1 nM | Cmax [16]: 100 ng/mL | half-life [17]: 1 h

N#CCNC(=O)c1cccc(CN2C(=O)N(Cc3cccc(C(=O)NCC(=O)O)c3)[C@H](Cc3ccccc3)[C@H](O)[C@@H](O)[C@H]2Cc2ccccc2)c1
pKi [1]: 10.62 | logP [2]: 2.44 | IC90 [9]: 741 nM

O=C(Nc1ccccn1)c1cccc(CN2C(=O)N(Cc3cccc([N+](=O)[O-])c3)[C@H](Cc3ccccc3)[C@H](O)[C@@H](O)[C@H]2Cc2ccccc2)c1
pKi [1]: 10.02 | logP [2]: 5.05 | IC90 [9]: 97.5 nM

Nc1cccc(CN2C(=O)N(Cc3cccc(C(=O)Nc4cnccn4)c3)[C@H](Cc3ccccc3)[C@H](O)[C@@H](O)[C@H]2Cc2ccccc2)c1
pKi [1]: 10.80 | logP [2]: 3.77 | IC90 [9]: 20.2 nM

O=C1N(Cc2ccc(CO)cc2)[C@H](Cc2ccccc2)[C@H](O)[C@@H](O)[C@@H](Cc2ccccc2)N1Cc1ccc(CO)cc1 [DMP-323]
logP [2]: 3.56 | IC90 [9]: 115 nM

CC(C)CN(C[C@@H](O)[C@H](Cc1ccccc1)NC(=O)O[C@H]1CCOC1)S(=O)(=O)c1ccc(N)cc1
IC90 [9]: 46 nM

Cc1ccc(NC(=O)c2cccc(CN3C(=O)N(Cc4cccc(N)c4)[C@H](Cc4ccccc4)[C@H](O)[C@@H](O)[C@H]3Cc3ccccc3)c2)nc1
pKi [1]: 10.12 | logP [2]: 4.47 | IC90 [9]: 16.5 nM

CC(C)(C)NC(=O)[C@@H]1CN(Cc2cccnc2)CCN1C[C@@H](O)C[C@@H](Cc1ccccc1)C(=O)N[C@H]1c2ccccc2C[C@H]1O
IC90 [9]: 50 nM

COc1cccc(CN2C(=O)N(Cc3cccc(C(=O)Nc4cnccn4)c3)[C@H](Cc3ccccc3)[C@H](O)[C@@H](O)[C@H]2Cc2ccccc2)c1
pKi [1]: 10.42 | logP [2]: 4.75 | IC90 [9]: 91.2 nM

Nc1cccc(CN2C(=O)N(Cc3cccc(C(=O)Nc4nc5ccccc5[nH]4)c3)[C@H](Cc3ccccc3)[C@H](O)[C@@H](O)[C@H]2Cc2ccccc2)c1
pKi [1]: 10.64 | logP [2]: 4.95 | half-life [10]: 1.5 h | bioavailability [3]: 109% | Cmax [18]: 5500 ng/mL | IC90 [9]: 13.2 nM

O=C(Nc1ccccn1)c1cccc(CN2C(=O)N(Cc3cccc(C(=O)Nc4ccccn4)c3)[C@H](Cc3ccccc3)[C@H](O)[C@@H](O)[C@H]2Cc2ccccc2)c1
half-life [19]: 1.1 h | Vd [15]: 10.3 L/kg | IC90 [9]: 2.8 nM | Cmax [16]: < 200 ng/mL | clearance [20]: 70 mL/min/kg

COc1cc(CN2C(=O)N(Cc3cccc(C(=O)Nc4ccccn4)c3)[C@H](Cc3ccccc3)[C@H](O)[C@@H](O)[C@H]2Cc2ccccc2)cc(OC)c1
pKi [1]: 9.07 | logP [2]: 5.2 | IC90 [9]: 129 nM

O=C(Nc1cnccn1)c1cccc(CN2C(=O)N(Cc3cccc(C(=O)Nc4cnccn4)c3)[C@H](Cc3ccccc3)[C@H](O)[C@@H](O)[C@H]2Cc2ccccc2)c1
half-life [19]: 0.8 h | Vd [15]: 3 L/kg | IC90 [9]: 3.5 nM | Cmax [16]: 400 ng/mL | clearance [20]: 46.7 mL/min/kg
